Data from ChEMBL document CHEMBL1137740, “Design, cytotoxic and fluorescent properties of novel N-phosphorylalkyl substituted E,E-3,5-bis(arylidene)piperid-4-ones” (Eur J Med Chem, 2009).

Legend:
[1] = Cytotoxicity against human Caov3 cells after 72 hrs by MTT assay; format: functional, cell-based; conditions: Caov-3, 72 h
In short: (§1)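 Cells grown in RPMI-1640 with 10% FBS, 2 mM L-glutamine and gentamicin. Seeded at 1×10^4 cells/well and allowed to attach overnight at 37 °C, 5% CO2. Compounds dissolved in DMSO and diluted into FBS-free medium, tested at 5×10^-5, 10^-5, 10^-6 and 10^-7 M. After 72 h, MTT added for 3 h at 37 °C. Formazan dissolved in DMSO and OD read at 590 nm. Viability expressed versus untreated controls, triplicates. IC50 determined graphically; melphalan as positive control.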

[2] = test system: SK-OV-3; assay: Cytotoxicity against human Scov3 cells after 72 hrs by MTT assay; format: functional, cell-based; conditions: SK-OV-3, 72 h; in short: as §1
[3] = test system: A549; assay: Cytotoxicity against human A549 cells after 72 hrs by MTT assay; format: functional, cell-based; conditions: A549, 72 h; in short: as §1
[4] = test system: PC-3; assay: Cytotoxicity against human PC3 cells after 72 hrs by MTT assay; format: functional, cell-based; conditions: PC-3, 72 h; in short: as §1
[5] = Cytotoxicity against human Caov3 cells at 50 uM after 72 hrs by MTT assay; format: functional; conditions: Caov-3, 72 h
[6] = test system: A549; assay: Cytotoxicity against human A549 cells at 50 uM after 72 hrs by MTT assay; format: functional; conditions: A549, 72 h
[7] = test system: SK-OV-3; assay: Cytotoxicity against human Scov3 cells at 50 uM after 72 hrs by MTT assay; format: functional; conditions: SK-OV-3, 72 h
[8] = test system: PC-3; assay: Cytotoxicity against human PC3 cells at 50 uM after 72 hrs by MTT assay; format: functional; conditions: PC-3, 72 h

O=C1/C(=C/c2ccc([N+](=O)[O-])cc2)CNC/C1=C\c1ccc([N+](=O)[O-])cc1
IC50 [1]: 1.03 µM | IC50 [2]: 2.5 µM | IC50 [3]: 0.4 µM | IC50 [4]: 1.54 µM

O=C1/C(=C/c2ccc(F)cc2)CNC/C1=C\c1ccc(F)cc1
inhibition at 50 µM [5]: < 50% | IC50 [2]: 6.5 µM | IC50 [3]: 0.8 µM | IC50 [4]: 6 µM

CN(C)c1ccc(/C=C2\CNC/C(=C\c3ccc(N(C)C)cc3)C2=O)cc1
inhibition at 50 µM [5]: < 50% | IC50 [2]: 14 µM | IC50 [3]: 1.4 µM | IC50 [4]: 15 µM

CCOP(=O)(CCCN1C/C(=C\c2ccc(N(C)C)cc2)C(=O)/C(=C/c2ccc(N(C)C)cc2)C1)OCC
inhibition at 50 µM [6]: < 50% | inhibition at 50 µM [7]: < 50% | inhibition at 50 µM [5]: < 50% | inhibition at 50 µM [8]: < 50%

CCOP(=O)(CCCCN1C/C(=C\c2ccc(N(C)C)cc2)C(=O)/C(=C/c2ccc(N(C)C)cc2)C1)OCC
inhibition at 50 µM [6]: < 50% | inhibition at 50 µM [7]: < 50% | inhibition at 50 µM [5]: < 50% | inhibition at 50 µM [8]: < 50%

CCOP(=O)(CCN1C/C(=C\c2ccc(N(C)C)cc2)C(=O)/C(=C/c2ccc(N(C)C)cc2)C1)OCC
inhibition at 50 µM [6]: < 50% | inhibition at 50 µM [7]: < 50% | inhibition at 50 µM [5]: < 50% | inhibition at 50 µM [8]: < 50%

CCOP(=O)(CCN1C/C(=C\c2ccc([N+](=O)[O-])cc2)C(=O)/C(=C/c2ccc([N+](=O)[O-])cc2)C1)OCC
IC50 [1]: 5.05 µM | IC50 [2]: 2.01 µM | IC50 [3]: 1 µM | IC50 [4]: 1.32 µM

CCOP(=O)(CCCN1C/C(=C\c2ccc([N+](=O)[O-])cc2)C(=O)/C(=C/c2ccc([N+](=O)[O-])cc2)C1)OCC
IC50 [1]: 5.62 µM | IC50 [2]: 0.9 µM | IC50 [3]: 7.12 µM | IC50 [4]: 0.71 µM

CCOP(=O)(CN1C/C(=C\c2ccc(N(C)C)cc2)C(=O)/C(=C/c2ccc(N(C)C)cc2)C1)OCC
inhibition at 50 µM [6]: < 50% | inhibition at 50 µM [7]: < 50% | inhibition at 50 µM [5]: < 50% | IC50 [4]: 30 µM

CCOP(=O)(CN1C/C(=C\c2ccc(F)cc2)C(=O)/C(=C/c2ccc(F)cc2)C1)OCC
IC50 [1]: 10.2 µM | IC50 [2]: 2.1 µM | IC50 [3]: 8.05 µM | IC50 [4]: 3 µM

CCOP(=O)(CN1C/C(=C\c2ccc([N+](=O)[O-])cc2)C(=O)/C(=C/c2ccc([N+](=O)[O-])cc2)C1)OCC
IC50 [1]: 5.03 µM | IC50 [2]: 1.52 µM | IC50 [3]: 1 µM | IC50 [4]: 1.4 µM

CCOP(=O)(CCCN1C/C(=C\c2ccc(F)cc2)C(=O)/C(=C/c2ccc(F)cc2)C1)OCC
IC50 [1]: 8.5 µM | IC50 [2]: 2.8 µM | IC50 [3]: 9.07 µM | IC50 [4]: 1.82 µM

CCOP(=O)(CCN1C/C(=C\c2ccc(F)cc2)C(=O)/C(=C/c2ccc(F)cc2)C1)OCC
IC50 [1]: 10 µM | IC50 [2]: 1.64 µM | IC50 [3]: 1.02 µM | IC50 [4]: 4.01 µM

CCOP(=O)(CCCCN1C/C(=C\c2ccc([N+](=O)[O-])cc2)C(=O)/C(=C/c2ccc([N+](=O)[O-])cc2)C1)OCC
IC50 [1]: 1.01 µM | IC50 [2]: 4.1 µM | IC50 [3]: 3 µM | IC50 [4]: 1.2 µM

N[C@@H](Cc1ccc(N(CCCl)CCCl)cc1)C(=O)O [MELPHALAN]
IC50 [1]: 20 µM | IC50 [2]: 60 µM | IC50 [3]: 50 µM | IC50 [4]: 70 µM
